Consider two compounds from ChEMBL document CHEMBL2169867, “Novel β-amino acid derivatives as inhibitors of cathepsin A” (J Med Chem, 2012).

pIC50: −log10 of the molar value. Activity calls are given as the source filed them. The rule behind the calls is not given here.

Series [1] in a line: Solubility of the compound. Type of series: physicochemical.
Series [2] concerns the target Voltage-gated inwardly rectifying potassium channel KCNH2 (Homo sapiens, UniProt Q12809). The experiment in a line: Inhibition of human ERG.
The test system of series [3] is Salmonella typhimurium. The experiment in a line: Genotoxicity against Salmonella typhimurium by AMES test. The class given is toxicity, organism-based. The conditions noted are these: salmonella enterica subsp. enterica serovar typhimurium.
The nature of series [4]: Oral bioavailability in Sprague-Dawley rat at 10 mg/kg. To be noted: in vivo. Type of series: ADME, organism-based.
Series [5] can be described thus: Lipophilicity, log D of the compound. The conditions noted are these: octanol/water. Type of series: physicochemical.
Series [6] deals with Neprilysin (Homo sapiens, UniProt P08473). The experiment in a line: Inhibition of human recombinant NEP using Mca-RPPGFSAFK(Dnp)-OH as substrate incubated for 15 mins prior to substrate addition measured after 20 to 30 mins by fluorimetric analysis. The gist of the method:
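Recombinant human NEP and inhibitor preincubated 15 min at room temperature in reaction buffer, then substrate added. Fluorescence read after 20-30 min at room temperature. % inhibition and IC50 calculated against internal high and low controls.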

Series [7] concerns the target CYP3A4 (Homo sapiens, UniProt P08684). The experiment in a line: Induction of CYP3A4 relative to control. The class given is ADME. The conditions noted are these: human.
Series [8] can be described thus: Genotoxicity in micronucleus.
A short description of series [9]: Drug metabolism in rat liver microsomes. The class given is ADME, Microsome. The conditions noted are these: read-out: Drug metabolism.
Series [10] is described as follows: Drug metabolism in human liver microsomes. The class given is ADME, Microsome. The conditions noted are these: read-out: Drug metabolism. On the technique in general: Liver microsomes are vesicles of endoplasmic reticulum, rich in cytochrome P450 enzymes.
In series [11] the test system is Mus musculus. The series is described as follows: Cardioprotective activity against angiotensin 2-induced cardiac hypertrophy in B6.129P2-ApoE/J mouse assessed as left ventricular end diastolic pressure at 100 mg/kg, po administered QD after 4 weeks (reference value: 15.49 1.95 mmHg). The class given is functional, Heart left ventricle.
In series [12] the test system is Rattus norvegicus. The series is described as follows: Antihypertensive activity in Wistar rat assessed as bradykinin-dependent diuresis at 10 mg/kg, iv administered as bolus measured as urine flow rate in presence of HOE140 (reference value: 11.6 uL/min). Type of series: functional. The gist of the method: (§1)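 Anesthetized male Wistar rats prepared with urethane, carotid/jugular cannulae, continuous albumin-saline infusion and ureteral urine collection. Compound given as iv bolus at 10 mg/kg, alone or with HOE140 0.5 mg/kg iv. Urine volume measured over five successive 20 min periods; two-way ANOVA with Bonferroni post-tests, p < 0.05.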

Series [13] concerns Rattus norvegicus. The experiment in a line: Antihypertensive activity in Wistar rat assessed as increase in bradykinin level in urine at 30 mg/kg, po relative to vehicle-treated control. Type of series: functional. The gist of the method:
(§2)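 Male Wistar rats dosed po at 30 mg kg⁻¹ day⁻¹. Urine collected over 6 h before and after treatment. Bradykinin measured by commercial RIA; creatinine excretion also determined. Mean ± SEM, n = 9-10; paired t test.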

A short description of series [14]: Cmax in Sprague-Dawley rat plasma at 10 mg/kg, po. Details: dose 10 mg/kg, route oral. Type of series: ADME, organism-based. The gist of the method: (§3)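 Male Sprague-Dawley rats; single oral 10 mg/kg in glycofurol 75 (19%)/Cremophor RH40 (6%)/water (75%). Plasma and heart sampled at eight time points over 24 h, three animals per time point, nonserial design. Heart homogenized with water (2 g per 1 g tissue). Concentrations measured by LC-MS/MS with a structurally related internal standard; AUC(0-inf) taken from plasma concentration-time curves.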

The subject of series [15] is Rattus norvegicus. The experiment in a line: Antihypertensive activity in Wistar rat assessed as bradykinin-dependent diuresis at 10 mg/kg, iv administered as bolus measured as urine flow rate (reference value: 11.6 uL/min). The class given is functional. The gist of the method: as §1
Series [16] relates to Mus musculus. The series is described as follows: Cardioprotective activity against angiotensin 2-induced cardiac hypertrophy in B6.129P2-ApoE/J mouse assessed as mean arterial pressure at 100 mg/kg, po administered QD after 4 weeks (reference value: 99.03 6.82 mmHg). The class given is functional, Heart.
In series [17] the test system is Mus musculus. The experiment in a line: Toxicity in B6.129P2-ApoE/J mouse assessed as body weight at 100 mg/kg, po administered QD after 4 weeks (reference value: 30.48 0.52 g). The class given is organism-based. More on the design: dose 100 mg/kg, route oral. To be noted: in vivo, 672 h.
Series [18] addresses Cathepsin A (Homo sapiens). The experiment in a line: Inhibition of cathepsin A.
Series [19] in a line: Cmax in Sprague-Dawley rat heart at 10 mg/kg, po. The class given is ADME, organism-based. More on the design: dose 10 mg/kg, route oral. The gist of the method: as §3
The target of series [20] is T1, Lysosomal protective protein (Homo sapiens, UniProt P10619).
T1 sequence (P10619 whole entry): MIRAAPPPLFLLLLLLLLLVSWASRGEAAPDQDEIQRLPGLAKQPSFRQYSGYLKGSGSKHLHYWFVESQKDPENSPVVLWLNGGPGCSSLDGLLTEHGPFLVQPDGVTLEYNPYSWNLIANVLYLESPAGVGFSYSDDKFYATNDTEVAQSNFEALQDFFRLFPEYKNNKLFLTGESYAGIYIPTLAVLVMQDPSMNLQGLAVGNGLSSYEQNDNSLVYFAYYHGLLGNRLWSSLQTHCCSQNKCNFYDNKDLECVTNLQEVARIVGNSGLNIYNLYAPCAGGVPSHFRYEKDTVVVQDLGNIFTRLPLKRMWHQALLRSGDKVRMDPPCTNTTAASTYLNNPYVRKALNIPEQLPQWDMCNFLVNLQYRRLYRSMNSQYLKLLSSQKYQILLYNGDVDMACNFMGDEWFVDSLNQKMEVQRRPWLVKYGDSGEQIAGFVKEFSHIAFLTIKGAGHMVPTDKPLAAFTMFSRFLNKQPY
The series is described as follows: Inhibition of human recombinant Myc-His10-tagged cathepsin A expressed in baculovirus infected Sf9 cells using BodipyFL labeled bradykinin as substrate incubated for 15 mins prior to substrate addition measured after 15 mins by fluorimetric analysis.

Series [21] has as its system Rattus norvegicus. The experiment in a line: Antihypertensive activity in Wistar rat assessed as bradykinin-dependent diuresis at 1 mg/kg, iv administered as bolus measured as urine flow rate (reference value: 11.6 uL/min). Type of series: functional.
For series [22], the system named is Rattus norvegicus. The experiment in a line: Cardioprotective activity against ventricular ischemia/reperfusion in Wistar rat assessed as duration of burst-pacing-induced atrial fibrillation at 30 mg/kg, po administered QD after 3 months (reference value: 25.00 18.09 s). The class given is functional, Cardiac atrium.
For series [23], the system named is Mus musculus. The experiment in a line: Cardioprotective activity against angiotensin 2-induced cardiac hypertrophy in B6.129P2-ApoE/J mouse assessed as heart rate at 100 mg/kg, po administered QD after 4 weeks (reference value: 403.23 7.98 bpm). The class given is functional.
Series [24] in a line: AUC (0 to infinity) in Sprague-Dawley rat plasma at 10 mg/kg, po. The class given is ADME, organism-based. Details: time infinity, dose 10 mg/kg, route oral. The gist of the method: as §3
The test system of series [25] is Mus musculus. The series is described as follows: Cardioprotective activity against angiotensin 2-induced cardiac hypertrophy in B6.129P2-ApoE/J mouse assessed as ejection fraction at 100 mg/kg, po administered QD after 4 weeks (reference value: 51.14 2.49 %). Type of series: functional, Heart.
Series [26] in a line: AUC (0 to infinity) in Sprague-Dawley rat heart at 10 mg/kg, po. Type of series: ADME, organism-based. Details: time infinity, dose 10 mg/kg, route oral. The procedure, abridged: as §3
Series [27] deals with Mus musculus. The series is described as follows: Cardioprotective activity against angiotensin 2-induced cardiac hypertrophy in B6.129P2-ApoE/J mouse assessed as left ventricular end systolic pressure at 100 mg/kg, po administered QD after 4 weeks (reference value: 139.36 9.79 mmHg). Type of series: functional, Heart left ventricle.
Series [28] relates to Mus musculus. The experiment in a line: Ratio of left ventricular wet weight to body weight in B6.129P2-ApoE/J mouse at 100 mg/kg, po administered QD after 4 weeks (reference value: 5.99 0.28 mg/g). Type of series: functional.
The test system of series [29] is Mus musculus. The experiment in a line: Cardioprotective activity against angiotensin 2-induced cardiac hypertrophy in B6.129P2-ApoE/J mouse assessed as left ventricular relaxation time at 100 mg/kg, po administered QD after 4 weeks (reference value: 8.73 0.41 ms). Type of series: functional, Heart left ventricle.
Series [30] has as its system Mus musculus. The experiment in a line: Cardioprotective activity against angiotensin 2-induced cardiac hypertrophy in B6.129P2-ApoE/J mouse assessed as left ventricular wet weight at 100 mg/kg, po administered QD after 4 weeks (reference value: 182.03 […]). The class given is functional, Heart left ventricle.
In series [31] the test system is Rattus norvegicus. The experiment in a line: Effect on glomerular filtration rate in Wistar rat assessed as change in creatinine excretion at 30 mg/kg, po relative to vehicle-treated control. The class given is functional, organism-based. More on the design: dose 30 mg/kg. The gist of the method:
as §2

Sequence of CYP3A4 (P08684 whole entry): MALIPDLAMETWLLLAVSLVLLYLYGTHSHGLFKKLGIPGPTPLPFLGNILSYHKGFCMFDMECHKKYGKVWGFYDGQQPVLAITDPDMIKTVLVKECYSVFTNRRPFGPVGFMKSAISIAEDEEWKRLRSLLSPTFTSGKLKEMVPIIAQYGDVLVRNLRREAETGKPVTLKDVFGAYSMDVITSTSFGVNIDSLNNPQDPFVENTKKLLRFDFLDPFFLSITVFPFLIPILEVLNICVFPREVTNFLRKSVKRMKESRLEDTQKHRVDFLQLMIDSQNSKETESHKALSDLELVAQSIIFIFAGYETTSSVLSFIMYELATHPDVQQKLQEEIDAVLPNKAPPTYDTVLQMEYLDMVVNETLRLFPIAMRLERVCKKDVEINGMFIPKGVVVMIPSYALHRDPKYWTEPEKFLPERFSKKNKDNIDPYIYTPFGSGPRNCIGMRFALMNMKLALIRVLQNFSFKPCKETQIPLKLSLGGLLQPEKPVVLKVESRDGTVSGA
Sequence of Neprilysin (P08473 whole entry): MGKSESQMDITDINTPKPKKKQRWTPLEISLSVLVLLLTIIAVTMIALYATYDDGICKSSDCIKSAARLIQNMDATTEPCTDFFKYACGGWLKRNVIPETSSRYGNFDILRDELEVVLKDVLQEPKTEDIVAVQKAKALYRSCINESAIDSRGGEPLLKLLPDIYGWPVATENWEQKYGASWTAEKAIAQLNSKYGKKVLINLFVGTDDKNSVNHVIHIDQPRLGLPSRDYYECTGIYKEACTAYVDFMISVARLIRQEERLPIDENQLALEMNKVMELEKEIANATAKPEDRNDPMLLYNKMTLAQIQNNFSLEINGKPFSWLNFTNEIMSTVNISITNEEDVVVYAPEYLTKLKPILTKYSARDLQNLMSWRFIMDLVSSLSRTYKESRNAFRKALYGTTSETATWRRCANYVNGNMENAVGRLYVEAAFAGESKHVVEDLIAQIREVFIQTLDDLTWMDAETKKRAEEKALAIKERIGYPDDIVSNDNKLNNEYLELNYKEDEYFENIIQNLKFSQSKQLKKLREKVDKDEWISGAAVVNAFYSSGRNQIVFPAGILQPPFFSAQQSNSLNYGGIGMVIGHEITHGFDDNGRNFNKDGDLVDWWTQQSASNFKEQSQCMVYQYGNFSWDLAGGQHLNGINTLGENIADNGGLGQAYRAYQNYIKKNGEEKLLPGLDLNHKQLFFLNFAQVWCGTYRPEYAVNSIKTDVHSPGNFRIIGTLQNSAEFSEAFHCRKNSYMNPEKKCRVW
Sequence of Voltage-gated inwardly rectifying potassium channel KCNH2 (Q12809 whole entry): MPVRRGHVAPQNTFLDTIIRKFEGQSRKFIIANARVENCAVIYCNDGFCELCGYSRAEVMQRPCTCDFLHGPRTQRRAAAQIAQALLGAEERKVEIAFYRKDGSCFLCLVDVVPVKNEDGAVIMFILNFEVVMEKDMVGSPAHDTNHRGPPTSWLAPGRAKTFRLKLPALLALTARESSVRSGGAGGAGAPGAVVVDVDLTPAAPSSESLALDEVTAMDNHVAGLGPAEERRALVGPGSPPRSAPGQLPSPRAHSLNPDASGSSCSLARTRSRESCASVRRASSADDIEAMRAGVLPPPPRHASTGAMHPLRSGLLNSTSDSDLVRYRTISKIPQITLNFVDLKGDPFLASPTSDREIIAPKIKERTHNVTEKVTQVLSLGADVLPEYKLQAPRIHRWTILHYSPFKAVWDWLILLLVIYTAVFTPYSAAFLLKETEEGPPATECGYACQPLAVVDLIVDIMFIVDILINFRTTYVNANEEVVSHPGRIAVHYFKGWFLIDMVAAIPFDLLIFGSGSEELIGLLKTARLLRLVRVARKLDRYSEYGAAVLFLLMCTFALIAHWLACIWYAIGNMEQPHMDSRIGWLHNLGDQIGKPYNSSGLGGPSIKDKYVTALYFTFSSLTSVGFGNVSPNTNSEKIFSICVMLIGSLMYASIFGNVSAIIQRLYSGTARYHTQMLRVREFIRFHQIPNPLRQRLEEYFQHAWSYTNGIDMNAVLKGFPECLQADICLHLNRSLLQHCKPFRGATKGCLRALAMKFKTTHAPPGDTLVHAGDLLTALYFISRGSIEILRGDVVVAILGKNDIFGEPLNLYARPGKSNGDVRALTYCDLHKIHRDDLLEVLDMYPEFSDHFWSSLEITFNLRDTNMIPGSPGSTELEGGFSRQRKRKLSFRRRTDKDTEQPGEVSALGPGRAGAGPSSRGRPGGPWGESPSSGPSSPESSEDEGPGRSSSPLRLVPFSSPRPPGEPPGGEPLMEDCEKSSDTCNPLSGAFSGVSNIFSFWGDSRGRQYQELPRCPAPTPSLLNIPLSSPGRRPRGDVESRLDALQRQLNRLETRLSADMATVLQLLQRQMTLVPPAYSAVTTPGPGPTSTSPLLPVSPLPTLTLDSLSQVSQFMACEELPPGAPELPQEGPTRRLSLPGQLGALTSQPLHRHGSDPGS

With `Cc1ccccc1[C@H](CC(=O)O)NC(=O)c1cc(=O)n(-c2ccccc2F)[nH]1`, the solubility (as a rule, the concentration that dissolves in the medium under given conditions) in series [1] is over 180 µg/mL. The IC50 (usually the point on the concentration scale where inhibition reaches its midpoint) in series [2] is over 10 µM. The Activity result in [3] and in series [8] was “Non-toxic” in each case. Moreover, the bioavailability – broadly, dose-corrected exposure relative to a reference, in per cent – in series [4] is under 5%. Further, in series [5], the logD (usually the decadic logarithm of the distribution of all forms, ionised or not, between an organic phase and buffer at a given pH) is -0.16. For the same compound, the inhibition entry in series [6] is “Active”. Besides, in [7], the Emax (as a rule, the greatest response seen or fitted, relative to the assay's reference) is 0%. Also, the metabolised in series [9] and in series [10] was 10% each time.
Turning to `COc1cc(C(=O)N[C@@H](CC(=O)O)c2ccccc2C)nn1-c1ccccc1F`, the Activity in series [11] was 8.32 mmHg; in [12], 15.3 µL/min; in [15], 18.3 µL/min; in series [16] it was 95.88 mmHg; in series [17], 29.63 g; in series [21], 14.3 µL/min. In addition, the Activity in [23] is reported as 407.11 bpm; in series [25], 57.89%; in series [27], 129.95 mmHg; in series [30], 142.69 mg. Moreover, in [13], the “fold change (FC)” value was 2. The Cmax – broadly, the peak of the concentration-time curve – in series [14] stood at 22200 ng/mL; in series [19], 3720 ng/mL. The pIC50 (as a rule, the IC50 on a negative log10 scale, so that one unit is a factor of ten) in series [18] is 7.59; in series [6], 5.72; in series [20] it was 7.59. For the same compound, the Time in series [22] came to 0.69 s; in series [29] it was 7.05 ms. Also, the AUC(0-inf) (commonly the area under the concentration-time curve extrapolated to infinity) turned out to be 130 µg·h/mL in series [24] and 16000 ng·h/mL in series [26]. In [7], this compound yielded a maximum response (Emax) of 9%. The Ratio in [28] is 4.84 mg/g. Also, the result in series [31] was inactive.
